A short description of test [1]: Inhibition of ACTH-induced StAR mRNA expression in bovine AZF cells at 10 uM after 24 hrs using [alpha32P]dCTP labeled probes by Northern blot analysis. The settings on record: Bos taurus. It counts as functional. The method, boiled down:
(§1)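 Steer AZF cells ((5–8) × 10^6 per dish, fibronectin-coated) were plated 24 h with serum, then held in serum-free supplemented DMEM/F12. They were preincubated 10 min with curcumin (10 µM), then given 2 nM ACTH for 24 h. Total RNA (10 µg/lane) was run on a denaturing gel and Northern blotted with bovine CYP11a1 or StAR probes. Bands were quantified by phosphorimaging as % control, with 18S rRNA as loading reference and ≥2 experiments.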

Test [2] has as its system AZF. The test can be described thus: Inhibition of Cav3.2 channel in bovine AZF cells at 5 uM by cell patch clamp assay. The settings on record: Bos taurus. It counts as cell-based. A digest of the protocol: (§2)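 Whole-cell T-type Ca2+ currents were recorded from bovine AZF cells 2–12 h after plating (10–15 pF, <15 µm). The pipette held CsCl/BAPTA/MgATP at pH 7.2, and the bath held TEA-Cl with 20 mM Ca2+ at pH 7.4. Current was recorded in standard saline, then the cell was superfused with 5, 10 or 20 µM curcumin, and % inhibition of current amplitude was measured (n = 4–6).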

Test [3] can be described thus: Inhibition of ACTH-stimulated cortisol secretion in bovine AZF cells at 10 uM after 2 hrs by EIA. It counts as functional. As to conditions: Bos taurus. A digest of the protocol: (§3)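 AZF cells were taken from steer adrenals and plated 24 h on fibronectin in serum-containing DMEM/F12 with antioxidants, then moved to serum-free supplemented DMEM/F12. They were exposed to ACTH(1–24) ± curcumin (1–20 µM) for 0.5, 2 or 24 h. Collected media were assayed for cortisol by EIA, in duplicate from duplicate samples, as mean ± SEM.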

The subject of test [4] is AZF. The test can be described thus: Inhibition of Cav3.2 channel in bovine AZF cells at 20 uM by cell patch clamp assay. The settings on record: Bos taurus. It counts as cell-based. The method, boiled down: as §2
On the technique in general: The patch-clamp technique gives a direct electrical read-out from membranes.

The nature of test [5]: Inhibition of 8CPT-cAMP-induced cortisol secretion in bovine AZF cells at 10 uM after 24 hrs by EIA. It counts as functional. As to conditions: Bos taurus. The method, boiled down:
(§4)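 Bovine adrenal zona fasciculata cells from 2–3-yr steers were plated on fibronectin-coated dishes in DMEM/F12 with 10% FBS and antioxidants for 24 h. They were then switched to serum-free DMEM/F12 with BSA, ascorbate, tocopherol, insulin and transferrin, and treated with 250 µM 8CPT-cAMP ± curcumin (1–20 µM). Medium cortisol was measured by EIA in duplicate from duplicate samples, as mean ± SEM.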

The nature of test [6]: Inhibition of Ang2-stimulated cortisol secretion in bovine AZF cells at 20 uM after 2 hrs by EIA. As to conditions: Bos taurus.
Test [7] relates to AZF. The experiment in a line: Inhibition of Cav3.2 channel in bovine AZF cells at 10 uM by cell patch clamp assay. It counts as cell-based. As to conditions: Bos taurus. A digest of the protocol:
as §2

Test [8] in a line: Inhibition of ACTH-stimulated cortisol secretion in bovine AZF cells at 10 uM after 2 4 hrs by EIA. Type of test: functional. As to conditions: Bos taurus. The method, boiled down: as §3
Test [9] is described as follows: Induction of cortisol secretion in bovine AZF cells at 20 uM after 0.5 to 24 hrs by EIA relative to control. It counts as functional, Bos taurus. The method, boiled down: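 AZF cells from adrenal glands of 2–3 yr steers were plated 24 h on fibronectin in DMEM/F12 with 10% FBS, tocopherol, selenite and ascorbate. Medium was then switched to serum-free DMEM/F12 with BSA, ascorbate, tocopherol, insulin and transferrin, with or without compound, at 37 °C. Media were collected at 0.5, 2 and 24 h, and cortisol was measured by EIA (duplicates of duplicate samples, mean ± SEM).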

A short description of test [10]: Inhibition of ACTH-stimulated cortisol secretion in bovine AZF cells at 10 uM after 0.5 hrs by EIA. It counts as functional. The settings on record: Bos taurus. A digest of the protocol: as §3
For test [11], the system named is AZF. The experiment in a line: Inhibition of 8CPT-cAMP-induced cortisol secretion in bovine AZF cells at 1 to 20 uM after 1 hr by EIA. It counts as functional, cell-based. As to conditions: Bos taurus. The method, boiled down:
as §4

The subject of test [12] is AZF. The test can be described thus: Inhibition of ACTH-stimulated cortisol secretion in bovine AZF cells at 1 to 20 uM after 0.5 hrs by EIA. Type of test: functional, cell-based. As to conditions: Bos taurus. A digest of the protocol: as §3
Test [13] in a line: Inhibition of ACTH-induced CYP11a1 mRNA expression in bovine AZF cells at 10 uM after 24 hrs using [alpha32P]dCTP labeled probes by Northern blot analysis. The settings on record: Bos taurus. It counts as functional. The method, boiled down: as §1
Test [14] in a line: Inhibition of ACTH-stimulated cortisol secretion in bovine AZF cells after 3 hrs by EIA. It counts as functional, Bos taurus.
A short description of test [15]: Inhibition of ACTH-stimulated cortisol secretion in bovine AZF cells after 24 hrs by EIA. It counts as functional, Bos taurus.
The target in test [16] is T1, Potassium channel subfamily K member 2 (Bos taurus, UniProt Q8HY88).
T1 sequence (Q8HY88 whole entry): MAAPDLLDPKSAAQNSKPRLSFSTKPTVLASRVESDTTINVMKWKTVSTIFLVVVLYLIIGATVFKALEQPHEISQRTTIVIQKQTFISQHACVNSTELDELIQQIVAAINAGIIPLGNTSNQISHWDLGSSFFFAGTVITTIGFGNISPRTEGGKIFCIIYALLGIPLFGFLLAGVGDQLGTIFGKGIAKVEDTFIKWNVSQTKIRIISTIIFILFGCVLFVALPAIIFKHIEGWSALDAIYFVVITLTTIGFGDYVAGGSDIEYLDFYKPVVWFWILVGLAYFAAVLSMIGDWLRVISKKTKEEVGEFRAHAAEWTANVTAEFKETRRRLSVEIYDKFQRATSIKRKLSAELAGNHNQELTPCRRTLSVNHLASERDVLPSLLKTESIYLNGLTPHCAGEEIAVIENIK
The test can be described thus: Inhibition of TREK-1 K(+) channel in bovine AZF cells. It counts as cell-based.

The nature of test [17]: Inhibition of 8CPT-cAMP-induced cortisol secretion in bovine AZF cells at 10 uM after 1 hr by EIA. The settings on record: Bos taurus. It counts as functional. A digest of the protocol:
as §4

Activity calls are given as the source filed them. The rule behind the calls is not given here.

As usually defined, the inhibition is the drop in the measured response relative to a control, in per cent. By IC50 is commonly meant the midpoint of a concentration-inhibition curve. Take `COc1cc(/C=C/C(=O)CC(=O)/C=C/c2ccc(O)c(OC)c2)ccc1O` [CURCUMIN]: the inhibition at 10 µM in test [1] worked out at 99%; in test [3] it was 92.4%; in [5] it was 96.8%; in test [8], 91%; in [10] it was 81.1%; in test [13], 59%. The inhibition at 10 µM in test [17] amounted to 92.9%. Also, the inhibition in the test on AZF [2] came to 31.9%; in the test on AZF [4], 53.3%; with AZF [7], 41%. The inhibition at 20 µM in test [6] was found to be 94.5%. In test [9], the “fold change (FC)” value is reported as 2. The inhibition entry with AZF [11] and in the test on AZF [12] was “Active” each time. For the same molecule, the entries for the “inhibition (INH)” value in [14] and in [15] were 89% and 92%, respectively. For the same molecule, half-maximal inhibition in test [16] (IC50) was put at 930 nM.
